Results as given in ChEMBL document CHEMBL2396655, “Design, synthesis, and biological evaluation of (E)-N-aryl-2-arylethenesulfonamide analogues as potent and orally bioavailable microtubule-targeted anticancer agents” (J Med Chem, 2013).
In brackets after ≈: the same amount, converted by molar mass. Activity calls are given as the source filed them. The calls are words filed in the database; no cut-off is given here.

Columns and labels:
[1] = Cytotoxicity against human U87 cells after 96 hrs by sulforhodamine B assay; format: functional, cell-based, U-87MG ATCC; conditions: U-87 MG
MOLT-4 = assay: Cytotoxicity against human MOLT4 cells after 96 hrs by trypan blue exclusion assay; format: functional; conditions: MOLT-4, 96 h
Outline: (§1)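 Cells were grown in DMEM or RPMI with 10% FBS and plated at 2.5×10⁴ cells/well in 12-well dishes. Compounds were added 24 h later at various concentrations. After 96 h, viable cells were counted by trypan blue exclusion from duplicate wells. Results are the mean of two independent experiments.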

Daudi = assay: Cytotoxicity against human Daudi cells after 96 hrs by trypan blue exclusion assay; format: functional; outline: as §1
[2] = Cytotoxicity against human NAMALWA cells after 96 hrs by trypan blue exclusion assay; format: functional; conditions: NAMALVA; outline: as §1
[3] = Cytotoxicity against human H80 cells after 96 hrs by trypan blue exclusion assay; format: functional; conditions: H80, 96 h; outline: as §1
MIA PaCa-2 = assay: Cytotoxicity against human MIAPaCa2 cells after 96 hrs by trypan blue exclusion assay; format: functional; conditions: MIA PaCa-2, 96 h; outline: as §1
[4] = Cytotoxicity against human RF48 cells after 96 hrs by trypan blue exclusion assay; format: functional; conditions: RF48, 96 h; outline: as §1
NCI-H417 = assay: Cytotoxicity against human NCI-N417 cells after 96 hrs by trypan blue exclusion assay; format: functional; conditions: NCI-H417, 96 h
Outline: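 Cells grown in DMEM or RPMI with 10% FBS and 1 unit/mL penicillin-streptomycin, seeded in 12-well dishes at 2.5 ×10⁴ cells/mL/well. Compound added 24 h later at various concentrations. Viable cells counted by trypan blue exclusion from duplicate wells after 96 h. Value taken from dose-response curves of two independent experiments.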

NCI-H187 = assay: Cytotoxicity against human NCI-H187 cells after 96 hrs by trypan blue exclusion assay; format: functional; conditions: NCI-H187, 96 h; outline: as §1
OVCAR-3 = assay: Cytotoxicity against human OVCAR3 cells after 96 hrs by trypan blue exclusion assay; format: functional; conditions: OVCAR-3, 96 h; outline: as §1
SK-OV-3 = assay: Cytotoxicity against human SKOV3 cells after 96 hrs by trypan blue exclusion assay; format: functional; conditions: SK-OV-3, 96 h; outline: as §1
HCT-15 = assay: Cytotoxicity against human HCT15 cells after 96 hrs by trypan blue exclusion assay; format: functional; conditions: HCT-15, 96 h; outline: as §1
HCT-116 = assay: Cytotoxicity against human HCT116 cells after 96 hrs by trypan blue exclusion assay; format: functional; conditions: HCT-116, 96 h; outline: as §1
A-431 = assay: Cytotoxicity against human A431 cells after 96 hrs by trypan blue exclusion assay; format: functional; conditions: A-431, 96 h; outline: as §1
T47D = assay: Cytotoxicity against human T47D cells after 96 hrs by trypan blue exclusion assay; format: functional; outline: as §1
BT-20 = assay: Cytotoxicity against human BT20 cells after 96 hrs by trypan blue exclusion assay; format: functional; conditions: BT-20, 96 h; outline: as §1
BT-474 = assay: Cytotoxicity against human BT474 cells after 96 hrs by trypan blue exclusion assay; format: functional; conditions: BT-474, 96 h; outline: as §1
PC-3 = assay: Cytotoxicity against human PC3 cells after 96 hrs by trypan blue exclusion assay; format: functional; conditions: PC-3, 96 h; outline: as §1
LNCaP = assay: Cytotoxicity against human LNCAP cells after 96 hrs by trypan blue exclusion assay; format: functional; outline: as §1
K562 = assay: Cytotoxicity against human K562 cells after 96 hrs by trypan blue exclusion assay; format: functional, cell-based; conditions: for GI50 / IC50: K562, 96 h; outline: as §1
DU-145 = assay: Cytotoxicity against human DU145 cells after 96 hrs by trypan blue exclusion assay; format: functional, cell-based; conditions: for GI50 / IC50: DU-145, 96 h; outline: as §1
[5] = Solubility of the compound in water; format: physicochemical
MES-SA = assay: Resistance factor, ratio of GI50 for multidrug-resistant human MES-SA/Dx5 cells to GI50 for human MES-SA cells; format: functional
[6] = Growth inhibition of human MES-SA cells; format: functional
[7] = Growth inhibition of multidrug-resistant human MES-SA/Dx5 cells; format: functional
Bos taurus [8] = species on record: Bos taurus; assay: Inhibition of bovine brain tubulin assessed as destabilization of microtubule polymerization at 10 uM over 40 mins by spectrophotometric analysis
Outline: (§2)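 Purified bovine brain tubulin was incubated at 37 °C with 10 μM compound, DMSO or reference agents. Polymerization was followed as rising absorbance at 340 nm over 40 min. Data are representative of three independent experiments.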

MCF7 = assay: Cytotoxicity against human MCF7 cells after 96 hrs by trypan blue exclusion assay; format: functional; conditions: MCF7, 96 h; outline: as §1
CCRF-CEM [9] = assay: Resistance factor, ratio of GI50 for multidrug-resistant human CEM/C2 cells to GI50 for human CEM cells; format: functional
CCRF-CEM [10] = assay: Growth inhibition of human CEM cells; format: functional
CEM/C2 = assay: Growth inhibition of multidrug-resistant human CEM/C2 cells; format: functional
2008 [11] = assay: Resistance factor, ratio of GI50 for paclitaxel-resistant human 2008/17/4 cells to GI50 for human 2008 cells; format: functional
2008 [12] = assay: Growth inhibition of human 2008 cells; format: functional
[13] = Growth inhibition of paclitaxel-resistant human 2008/17/4 cells; format: functional
Outline: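 Cells grown in DMEM or RPMI with 10% FBS and penicillin-streptomycin, seeded at 2.5 × 10⁴ cells/mL/well; compound added 24 h later over a concentration range. After 96 h, viable cells counted by trypan blue exclusion in duplicate wells. GI₅₀ is the concentration giving 50% growth inhibition, reported as mean ± SD of two independent experiments.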

Bos taurus [14] = species on record: Bos taurus; assay: Effect on bovine brain tubulin assessed as stabilization of microtubule polymerization at 10 uM over 40 mins by spectrophotometric analysis; outline: as §2

SMILES | IC50 [1] | GI50 [2] | GI50 [3] | GI50 (MIA PaCa-2) | GI50 (NCI-H417) | GI50 (OVCAR-3) | GI50 (HCT-15) | GI50 (A-431) | GI50 (BT-20) | GI50 (BT-474) | GI50 (LNCaP) | Activity (K562) | GI50 (K562) | IC50 (K562) | Activity (DU-145) | GI50 (DU-145) | IC50 (DU-145) | RatioGI50 (MES-SA) | GI50 [6] | GI50 [7] | further results
COc1ccc(NS(=O)(=O)/C=C/c2c(OC)cc(OC)cc2OC)cc1 | 0.229 µM | 0.1 µM | 0.1 µM | 0.1 µM | 0.05 µM | 0.1 µM | 0.1 µM | 0.03 µM | 0.25 µM | 0.25 µM | 0.1 µM | Dose-dependent effect | 0.075 µM | 0.075 µM | Dose-dependent effect | 0.075 µM | 0.2 µM |  |  |  | GI50 (MOLT-4): 0.1 µM; GI50 (Daudi): 0.1 µM; GI50 [4]: 0.025 µM; GI50 (NCI-H187): 0.1 µM; GI50 (SK-OV-3): 0.1 µM; GI50 (HCT-116): 0.1 µM; GI50 (T47D): 0.1 µM; GI50 (PC-3): 0.1 µM
COc1cc(OC)c(/C=C/S(=O)(=O)Nc2ccc(OC)c(NC(C)(C)C(=O)O)c2)c(OC)c1 | 0.09 µM |  |  | 0.08 µM | 0.03 µM |  | 0.2 µM | 0.15 µM | 0.1 µM | 0.15 µM | 0.1 µM | Dose-dependent effect | 0.01 µM | 0.005 µM | Dose-dependent effect | 0.15 µM | 0.07 µM | 1.3 | 0.07 µM | 0.09 µM | solubility [5]: 10000 µg/mL (≈ 20.8 mM); inhibition (Bos taurus [8]): Active; GI50 (MCF7): 0.08 µM
CC[C@@]1(O)C(=O)OCc2c1cc1n(c2=O)Cc2cc3ccccc3nc2-1 [CAMPTOTHECIN] |  |  |  |  |  |  |  |  |  |  |  |  |  |  |  |  |  |  |  |  | RatioGI50 (CCRF-CEM [9]): 500; GI50 (CCRF-CEM [10]): 0.002 µM; GI50 (CEM/C2): 1 µM
COc1cc(OC)c(/C=C/S(=O)(=O)Nc2ccc(OC)c(O)c2)c(OC)c1 | 0.026 µM | 0.025 µM | 0.025 µM |  | 0.01 µM | 0.1 µM |  | 0.6 µM | 0.25 µM |  | 0.05 µM | Dose-dependent effect | 0.015 µM | 0.015 µM | Dose-dependent effect | 0.05 µM | 0.03 µM |  |  |  | 
CC(=O)O[C@H]1C(=O)[C@@]2(C)[C@H]([C@H](OC(=O)c3ccccc3)[C@]3(O)C[C@H](OC(=O)[C@H](O)[C@@H](NC(=O)c4ccccc4)c4ccccc4)C(C)=C1C3(C)C)[C@]1(OC(C)=O)CO[C@@H]1C[C@@H]2O [PACLITAXEL] |  |  |  |  |  |  |  |  |  |  |  |  |  |  |  |  |  | 190 | 0.004 µM | 0.75 µM | RatioGI50 2008 [11]: 600; GI50 2008 [12]: 0.003 µM; GI50 [13]: 2 µM; Activity (Bos taurus [14]): Active
